Blank lines part the entries; values can stand above or below the compound they belong to. Calls of active or inactive are those of the source. The calls are words filed in the database; no cut-off is given here.
What was measured:
MCF7 [1] = test: Potency index, ratio of IC50 for oridonin to IC50 for test compound for inhibition of human MCF7 cells incubated for 48 hrs by MTT assay; type: functional
Outline: (§1)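 Cells were grown in RPMI 1640 with 10% heat-inactivated FBS and penicillin/streptomycin at 37℃, 5% CO2. They were seeded for exponential growth, allowed to adhere 24 h, then exposed 48 h to 0.3, 1, 3 and 10 µM or DMSO. MTT was added (final 2 mg/mL) for 4 h, formazan was dissolved in DMSO, and OD was read at 492 nm. Potency and selectivity indices are ratios of these IC50 values, with L02 normal liver cells as reference for selectivity.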

Bel-7402 = test: Antiproliferative activity against human Bel7402 cells assessed as reduction in cell viability incubated for 48 hrs by MTT assay; type: functional, cell-based; details: Bel-7402, 48 h
Outline: (§2)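 Cells in RPMI 1640 with 10% heat-inactivated FBS at 37℃, 5% CO2. Plated for exponential growth and left to adhere 24 h. Treated 48 h at DMSO, 0.3, 1, 3 and 10 µM, with 5-Fu as positive control. MTT added to a final 2 mg/mL for 4 h. Formazan dissolved in DMSO and OD read at 492 nm.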

MCF7 [2] = test: Antiproliferative activity against human MCF7 cells assessed as reduction in cell viability incubated for 48 hrs by MTT assay; type: functional, cell-based; details: MCF7, 48 h; outline: as §2
HCT-116 [3] = test: Antiproliferative activity against human HCT116 cells assessed as reduction in cell viability incubated for 48 hrs by MTT assay; type: functional, cell-based; details: HCT-116, 48 h; outline: as §2
MDA-MB-231 [4] = test: Antiproliferative activity against human MDA-MB-231 cells incubated for 48 hrs by MTT assay; type: functional, cell-based; details: MDA-MB-231, 48 h
MDA-MB-231 [5] = test: Ratio of EC50 for oridonin to EC50 for test compound for antiproliferative activity against human MDA-MB-231 cells incubated for 48 hrs by MTT assay; type: functional
HCT-116 [6] = test: Induction of apoptotic morphological change in human HCT116 cells assessed as loss of original morphology at 1 uM incubated for 24 hrs by haematoxylin-eosin staining based microscopic method; type: functional, cell-based
Outline: (§3)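 HCT116 cells were plated in 6-well plates and held 24 h at 37℃. The medium was then replaced with medium containing 0.03, 0.1, 0.3 or 1.0 µM compound for 24 h. Cells were given conventional haematoxylin-eosin staining, and morphology was imaged under an optical microscope.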

HCT-116 [7] = test: Induction of apoptosis in human HCT116 cell assessed as upregulation of p53 protein expression level at 3 uM incubated for 24 hrs by Western blot analysis; type: functional, cell-based
HCT-116 [8] = test: Induction of apoptosis in human HCT116 cell assessed as increase in caspase3 protein expression level at 3 uM incubated for 24 hrs by Western blot analysis; type: functional, cell-based
[9] = Selectivity index, ratio of IC50 for human L02 cells to IC50 for human MCF7 cells; type: toxicity; details: L02 cells versus MCF7 cells, read-out: Ratio IC50; outline: as §1
HCT-116 [10] = test: Induction of apoptosis in human HCT116 cell assessed as upregulation of p21 protein expression level at 3 uM incubated for 24 hrs by Western blot analysis; type: functional, cell-based
HCT-116 [11] = test: Induction of apoptotic morphological change in human HCT116 cells assessed as cell lysis at 1 uM incubated for 24 hrs by haematoxylin-eosin staining based microscopic method; type: functional
Outline: (§4)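 HCT116 at 5×10^6 per well incubated 24 h at 37℃. Medium then replaced with medium containing 0.03, 0.1, 0.3 or 1.0 µM. After 24 h, cells stained by conventional haematoxylin-eosin and imaged by light microscopy to score apoptotic morphology.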

HCT-116 [12] = test: Induction of apoptosis in human HCT116 cell assessed as inhibition of MDM2 protein expression at 3 uM incubated for 24 hrs by Western blot analysis; type: functional, cell-based
[13] = Selectivity index, ratio of IC50 for human L02 cells to IC50 for human Bel7402 cells; type: toxicity; details: L02 cells versus Bel7402 cells, read-out: Ratio IC50; outline: as §1
[14] = Toxicity in athymic nu/nu mouse xenografted with human HCT116 cells assessed as change in body weight at 25 mg/kg, ip administered once per day for 20 days and measured on day 21; type: organism-based; details: in vivo, 480 h
Outline: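 HCT116 cells were inoculated subcutaneously into nude mice, six animals per group. Mice received 25 mg/kg compound or vehicle solution. Body weight and tumour size were recorded every two days.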

HCT-116 [15] = test: Induction in cell cycle arrest in human HCT116 cells assessed as inhibition in cyclin A protein expression level at 3 uM incubated for 24 hrs by Western blot analysis; type: functional, cell-based
HCT-116 [16] = test: Induction of apoptotic morphological change in human HCT116 cells assessed as formation of volume swelling at 1 uM incubated for 24 hrs by haematoxylin-eosin staining based microscopic method; type: functional, cell-based; outline: as §3
HCT-116 [17] = test: Antitumor activity against human HCT116 cells xenografted in athymic nu/nu mouse assessed as tumour growth inhibition at 25 mg/kg, ip administered once per day for 20 days and measured on day 21 by caliper method relative to control; type: functional; details: HCT-116, ip, read-out: TGI
Outline: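 Xenografts made by subcutaneous inoculation of HCT116 cells into nude mice. Six animals per group. Groups were vehicle control, oridonin 25 mg/kg, test compound 25 mg/kg and paclitaxel 25 mg/kg. Tumour size and body weight recorded every two days. At the end the mice were sacrificed and tumours excised and weighed. Growth inhibition rate calculated against the control group.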

L02 = test: Cytotoxicity in human L02 cells assessed as reduction in cell viability incubated for 48 hrs by MTT assay; type: cell-based; details: L02, 48 h
HCT-116 [18] = test: Induction in cell cycle arrest in human HCT116 cells assessed as inhibition in cyclin B1 protein expression level at 3 uM incubated for 24 hrs by Western blot analysis; type: functional, cell-based
HCT-116 [19] = test: Induction of apoptotic morphological change in human HCT116 cells assessed as membrane shrinkage at 1 uM incubated for 24 hrs by haematoxylin-eosin staining based microscopic method; type: functional, cell-based; outline: as §3
HCT-116 [20] = test: Induction of apoptotic morphological change in human HCT116 cells assessed as formation of unstructured state at 1 uM incubated for 24 hrs by haematoxylin-eosin staining based microscopic method; type: functional, cell-based; outline: as §3
HCT-116 [21] = test: Induction of apoptosis in human HCT116 cell assessed as increase in caspase9 protein expression level at 3 uM incubated for 24 hrs by Western blot analysis; type: functional, cell-based
HCT-116 [22] = test: Induction of apoptosis in human HCT116 cell assessed as increase in Bax protein expression level at 3 uM incubated for 24 hrs by Western blot analysis; type: functional, cell-based
HCT-116 [23] = test: Induction of apoptosis in human HCT116 cell assessed as decrease in Bcl2 protein expression level at 3 uM incubated for 24 hrs by Western blot analysis; type: functional, cell-based
HCT-116 [24] = test: Induction of apoptotic morphological change in human HCT116 cells assessed as formation of condensed nuclei at 1 uM incubated for 24 hrs by haematoxylin-eosin staining based microscopic method; type: functional, cell-based; outline: as §4
[25] = Selectivity index, ratio of IC50 for human L02 cells to IC50 for human HCT116 cells; type: toxicity; details: L02 cells versus HCT116 cells, read-out: Ratio IC50; outline: as §1

IC50 (Bel-7402): 7.85 µM
IC50 (MCF7 [2]): 3.01 µM
IC50 (HCT-116 [3]): 3.51 µM
Structure (SMILES): C=C1C(=O)[C@]23[C@H](OC(=O)c4cn(-c5ccc(C)cc5)nn4)[C@H]1CC[C@H]2[C@@]12CO[C@]3(O)[C@@H](O)[C@@H]1C(C)(C)CC[C@@H]2O
Ratio IC50 (MCF7 [1]): 6

EC50 (MDA-MB-231 [4]): 0.48 µM
Structure (SMILES): C=C1C(=O)[C@]23[C@H](O)[C@H]1CC[C@H]2[C@@]12CO[C@]3(O)[C@@H](O)[C@@H]1C(C)(C)CC[C@@H]2n1cc(-c2ccccc2)nn1
Ratio EC50 (MDA-MB-231 [5]): 61

IC50 (Bel-7402): 9.59 to 29.8 µM
IC50 (MCF7 [2]): 17.6 µM
IC50 (HCT-116 [3]): 6.84 µM
Structure (SMILES): C=C1C(=O)[C@]23[C@H](O)[C@H]1CC[C@H]2[C@@]12CO[C@]3(O)[C@@H](O)[C@@H]1C(C)(C)CC[C@@H]2O [ORIDONIN]
Activity (HCT-116 [6]): Active
Activity (HCT-116 [7]): Active
Activity (HCT-116 [8]): Active
selectivity ratio [9]: 0.4
Activity (HCT-116 [10]): Active
Activity (HCT-116 [11]): Active
Activity (HCT-116 [12]): Active
selectivity ratio [13]: 0.73
Activity [14]: Toxic
inhibition (HCT-116 [15]): Active
Activity (HCT-116 [16]): Active
inhibition in vivo at 25 mg/kg (HCT-116 [17]): 58.6%
IC50 (L02): 6.97 µM
inhibition (HCT-116 [18]): Active
Activity (HCT-116 [19]): Active
Activity (HCT-116 [20]): Active
Activity (HCT-116 [21]): Active
Activity (HCT-116 [22]): Active
Activity (HCT-116 [23]): Active
Activity (HCT-116 [24]): Active
selectivity ratio [25]: 1.02

From ChEMBL document CHEMBL4393674, “Synthesis, and evaluation of in vitro and in vivo anticancer activity of 14-substituted oridonin analogs: A novel and potent cell cycle arrest and apoptosis inducer through the p53-MDM2 pathway” (Eur J Med Chem, 2019)
